In series [1] the target is T1, 5-hydroxytryptamine receptor 2C (Homo sapiens, UniProt P28335).
T1 sequence (P28335 whole entry): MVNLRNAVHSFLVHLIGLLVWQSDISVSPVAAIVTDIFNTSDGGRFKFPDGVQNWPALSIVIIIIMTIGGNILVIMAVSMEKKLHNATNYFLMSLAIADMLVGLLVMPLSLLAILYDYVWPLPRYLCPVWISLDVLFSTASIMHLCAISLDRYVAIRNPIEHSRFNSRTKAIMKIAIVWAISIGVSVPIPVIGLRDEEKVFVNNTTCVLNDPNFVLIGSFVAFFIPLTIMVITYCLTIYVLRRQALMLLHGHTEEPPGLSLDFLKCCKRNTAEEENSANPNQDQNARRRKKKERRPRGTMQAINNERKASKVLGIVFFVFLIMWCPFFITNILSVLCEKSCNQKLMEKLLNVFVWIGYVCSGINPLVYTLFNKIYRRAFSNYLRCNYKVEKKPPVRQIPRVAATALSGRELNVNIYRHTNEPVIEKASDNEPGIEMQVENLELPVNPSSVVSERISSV
As to the kind of experiment: (§1) Agonist activity at 5HT2C receptor (unknown origin) relative to control.

Series [2] has as its target T2, 5-hydroxytryptamine receptor 2C (Homo sapiens) (UniProt P28335).
T2 sequence (whole entry): T1 sequence (P28335 whole entry)
The description is as §1.

For series [3], the species on record is Homo sapiens. Description: Selectivity ratio of EC50 for 5HT2B receptor (unknown origin) to EC50 for 5HT2C receptor (unknown origin).
In series [4] the target is T3, 5-hydroxytryptamine receptor 2B (Homo sapiens, UniProt P41595). Description: Agonist activity at 5HT2B receptor (unknown origin) relative to control. In a few lines: (§2)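 Flp-In-293 cells stably expressing human 5-HT2A, 5-HT2B or 5-HT2C-INI; grown 24–48 h in DMEM/10% dialyzed FBS, plated on poly-L-Lys at 12000 cells/well in 1% dialyzed FBS for 24 h. Loaded 1 h at 37 °C with calcium dye in HBSS, 20 mM Hepes pH 7.40, 2.5 mM probenecid.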
T3 sequence (P41595 whole entry): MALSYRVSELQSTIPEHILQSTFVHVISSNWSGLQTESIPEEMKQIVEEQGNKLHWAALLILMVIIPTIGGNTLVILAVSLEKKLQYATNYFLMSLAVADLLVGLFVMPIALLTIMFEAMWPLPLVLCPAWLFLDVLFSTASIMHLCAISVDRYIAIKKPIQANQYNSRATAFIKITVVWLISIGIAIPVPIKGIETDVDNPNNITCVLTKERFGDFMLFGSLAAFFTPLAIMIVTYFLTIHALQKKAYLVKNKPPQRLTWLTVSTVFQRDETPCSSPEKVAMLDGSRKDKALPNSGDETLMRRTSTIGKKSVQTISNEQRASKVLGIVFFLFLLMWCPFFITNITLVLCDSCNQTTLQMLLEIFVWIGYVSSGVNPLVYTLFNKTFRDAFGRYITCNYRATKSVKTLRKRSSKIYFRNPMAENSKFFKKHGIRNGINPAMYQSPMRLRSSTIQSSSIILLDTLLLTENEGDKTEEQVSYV

Series [5] is described as follows: Bioavailability in mouse. Format: ADME, organism-based. The settings on record: in vivo.
Series [6] addresses T1, 5-hydroxytryptamine receptor 2C. As to the kind of experiment: Agonist activity at human 5-HT2C receptor expressed in HEK293 cells assessed as calcium flux by FLIPR assay. In kind it is functional, cell-based. In general terms: Calcium assays in cells follow changes in intracellular calcium, usually with a dye or a luminescent sensor.
Series [7] deals with T4, hERG (KCNH2) (Homo sapiens, UniProt Q12809). As to the kind of experiment: Inhibition of human ERG channel expressed in CHO cells at 30 uM by patch clamp method. The settings on record: CHO cells expressing human ERG channel. In kind it is cell-based. In a few lines:
(§3)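 hERG current recorded in CHO cells by automated patch clamp; percent inhibition at 0.37, 1.1, 3.3, 10 and 30 µM.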

Series [8] has as its target 5-hydroxytryptamine receptor 7 (Homo sapiens, UniProt P34969). Description: Binding affinity to 5HT7 receptor (unknown origin).
The target of the next series is CYP2C19 (Homo sapiens, UniProt P33261). As to the kind of experiment: Inhibition of human CYP2C19 using omeprazole as substrate at 10 uM. Format: ADME. The settings on record: probe omeprazole.
Chain of CYP2C19 (P33261 whole entry): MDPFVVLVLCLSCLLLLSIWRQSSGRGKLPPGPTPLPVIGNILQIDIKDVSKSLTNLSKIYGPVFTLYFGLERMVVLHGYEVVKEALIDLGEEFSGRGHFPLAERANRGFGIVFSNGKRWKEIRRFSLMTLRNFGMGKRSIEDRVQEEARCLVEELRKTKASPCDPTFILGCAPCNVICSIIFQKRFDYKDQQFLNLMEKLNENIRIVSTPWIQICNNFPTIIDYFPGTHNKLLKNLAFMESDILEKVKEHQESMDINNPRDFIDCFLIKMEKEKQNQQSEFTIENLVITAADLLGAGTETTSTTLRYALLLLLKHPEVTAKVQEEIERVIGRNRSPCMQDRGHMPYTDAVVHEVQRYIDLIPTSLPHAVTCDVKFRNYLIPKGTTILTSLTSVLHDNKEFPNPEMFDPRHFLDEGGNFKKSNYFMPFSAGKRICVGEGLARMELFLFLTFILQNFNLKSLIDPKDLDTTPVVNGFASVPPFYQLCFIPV
For series [9], the target named is T4, hERG (KCNH2). Description: (§4) Inhibition of human ERG channel expressed in CHO cells at […] by patch clamp method. Format: cell-based. The settings on record: CHO cells expressing human ERG channel. In general terms: The patch-clamp technique gives a direct electrical read-out from membranes.
In another series the target is D(3) dopamine receptor (Homo sapiens, UniProt P35462). As to the kind of experiment: Binding affinity to dopamine D3 receptor (unknown origin).
The test system of another series is Mus musculus. Description: Antipsychotic activity in C57BL/6J mouse assessed as reduction of amphetamine-induced locomotor activity administered ip 15 mins prior to amphetamine challenge measured for 105 mins by open field test relative to vehicle-treated control. Format: functional, organism-based.
Series [10] addresses Voltage-gated inwardly rectifying potassium channel KCNH2 (Homo sapiens, UniProt Q12809). As to the kind of experiment: Inhibition of human ERG channel expressed in CHO cells by patch clamp method. Format: cell-based. Particulars: human, cho.
The next series addresses CYP2D6 (Homo sapiens, UniProt P10635). Description: Inhibition of human CYP2D6 using dextromethorphan as substrate at 10 uM. Format: ADME. Particulars: probe dextromethorphan.
The target in series [11] is T4, hERG (KCNH2). As to the kind of experiment: Inhibition of human ERG channel expressed in CHO cells at 10 uM by patch clamp method. Format: cell-based. The settings on record: CHO cells expressing human ERG channel. In a few lines: as §3
The target in series [12] is 5-hydroxytryptamine receptor 6 (Homo sapiens, UniProt P50406). As to the kind of experiment: Binding affinity to 5HT6 receptor (unknown origin).
For series [13], the target named is Alpha-2C adrenergic receptor (Homo sapiens, UniProt P18825). Description: Binding affinity to adrenergic alpha-2C receptor (unknown origin).
Chain of Alpha-2C adrenergic receptor (P18825 whole entry): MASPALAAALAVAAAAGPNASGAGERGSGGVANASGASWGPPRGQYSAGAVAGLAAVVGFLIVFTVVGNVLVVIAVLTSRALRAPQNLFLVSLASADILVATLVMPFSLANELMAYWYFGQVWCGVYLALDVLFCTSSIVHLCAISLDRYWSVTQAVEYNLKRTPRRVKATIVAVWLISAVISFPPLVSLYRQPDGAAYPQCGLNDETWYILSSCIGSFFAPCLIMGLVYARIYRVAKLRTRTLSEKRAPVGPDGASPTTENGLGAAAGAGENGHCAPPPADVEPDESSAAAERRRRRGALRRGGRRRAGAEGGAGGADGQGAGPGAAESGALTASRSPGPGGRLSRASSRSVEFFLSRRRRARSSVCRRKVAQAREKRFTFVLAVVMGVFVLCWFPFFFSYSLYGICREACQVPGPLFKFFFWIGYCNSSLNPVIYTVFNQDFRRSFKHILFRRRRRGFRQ
For series [14], the target named is T5, 5-hydroxytryptamine receptor 2A (Homo sapiens, UniProt P28223). Description: Agonist activity at human 5-HT2A receptor expressed in HEK293 cells assessed as calcium flux by FLIPR assay. Format: functional, cell-based.
T5 sequence (P28223 whole entry): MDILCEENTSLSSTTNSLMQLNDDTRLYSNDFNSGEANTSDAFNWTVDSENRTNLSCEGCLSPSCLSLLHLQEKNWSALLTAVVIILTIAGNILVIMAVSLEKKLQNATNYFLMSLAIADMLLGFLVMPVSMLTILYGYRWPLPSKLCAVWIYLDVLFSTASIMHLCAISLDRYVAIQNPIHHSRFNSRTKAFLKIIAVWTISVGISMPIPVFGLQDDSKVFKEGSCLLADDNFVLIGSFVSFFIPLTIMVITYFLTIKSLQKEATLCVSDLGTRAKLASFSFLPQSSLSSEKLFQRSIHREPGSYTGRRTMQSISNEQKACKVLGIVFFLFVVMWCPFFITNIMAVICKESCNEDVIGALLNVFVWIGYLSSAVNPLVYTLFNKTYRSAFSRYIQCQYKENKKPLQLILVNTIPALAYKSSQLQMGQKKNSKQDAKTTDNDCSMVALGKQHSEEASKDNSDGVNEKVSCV
A further series concerns the target CYP3A4 (Homo sapiens, UniProt P08684). Description: Inhibition of human CYP3A4 using midazolam as substrate at 10 uM. In kind it is ADME. The settings on record: probe midazolam. In outline:
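Human liver microsomes with test compound at 10 µM; percent inhibition determined using bupropion (2B6), dextromethorphan (2D6) or midazolam (3A/3A4) as probe substrates.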

Series [15] has as its target Alpha-2B adrenergic receptor (Homo sapiens, UniProt P18089). Description: Binding affinity to adrenergic alpha-2B receptor (unknown origin).
Series [16] concerns the target T5, 5-hydroxytryptamine receptor 2A. Description: Agonist activity at human 5-HT2A receptor expressed in HEK293 cells assessed as calcium flux by FLIPR assay relative to 5-HT. In kind it is functional, cell-based. In outline:
as §2

Another series addresses T6, CYP2B6 (Homo sapiens, UniProt P20813).
T6 sequence (P20813 whole entry): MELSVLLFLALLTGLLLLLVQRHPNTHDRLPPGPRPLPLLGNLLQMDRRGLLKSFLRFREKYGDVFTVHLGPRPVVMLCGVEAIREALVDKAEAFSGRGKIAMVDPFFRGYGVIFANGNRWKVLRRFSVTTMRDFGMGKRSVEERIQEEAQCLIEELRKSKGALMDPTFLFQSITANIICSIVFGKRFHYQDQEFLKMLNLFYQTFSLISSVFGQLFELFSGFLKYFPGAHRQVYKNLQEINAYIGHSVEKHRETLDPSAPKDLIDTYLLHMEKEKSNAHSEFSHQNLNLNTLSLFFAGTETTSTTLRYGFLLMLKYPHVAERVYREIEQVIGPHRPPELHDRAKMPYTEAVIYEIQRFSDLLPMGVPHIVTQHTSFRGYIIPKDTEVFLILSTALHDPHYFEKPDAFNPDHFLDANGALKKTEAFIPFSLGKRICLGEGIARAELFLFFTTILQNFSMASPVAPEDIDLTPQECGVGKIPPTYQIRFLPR
As to the kind of experiment: Inhibition of human CYP2B6 using bupropion as substrate at 10 uM. Format: ADME. Particulars: probe bupropion.

Series [17] deals with 5-hydroxytryptamine receptor 1A (Homo sapiens, UniProt P08908). As to the kind of experiment: Binding affinity to 5HT1A receptor (unknown origin).
Chain of 5-hydroxytryptamine receptor 1A (P08908 whole entry): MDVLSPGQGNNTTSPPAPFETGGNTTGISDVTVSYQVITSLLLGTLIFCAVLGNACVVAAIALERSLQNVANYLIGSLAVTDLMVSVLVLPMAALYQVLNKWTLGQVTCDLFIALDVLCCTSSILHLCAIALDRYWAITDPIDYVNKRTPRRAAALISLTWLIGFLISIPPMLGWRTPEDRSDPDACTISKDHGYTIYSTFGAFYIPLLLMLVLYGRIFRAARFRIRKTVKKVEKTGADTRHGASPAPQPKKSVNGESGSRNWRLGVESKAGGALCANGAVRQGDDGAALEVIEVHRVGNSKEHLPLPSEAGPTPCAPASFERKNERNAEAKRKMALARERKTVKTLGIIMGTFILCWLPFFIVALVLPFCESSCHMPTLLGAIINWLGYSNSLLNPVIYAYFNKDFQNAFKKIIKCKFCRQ
For series [18], the species on record is Homo sapiens. As to the kind of experiment: Selectivity ratio of EC50 for human 5-HT2A receptor to EC50 for human 5HT2C receptor.
The target of series [19] is Alpha-2A adrenergic receptor (Homo sapiens, UniProt P08913). As to the kind of experiment: Binding affinity to adrenergic alpha-2A receptor (unknown origin).
Chain of Alpha-2A adrenergic receptor (P08913 whole entry): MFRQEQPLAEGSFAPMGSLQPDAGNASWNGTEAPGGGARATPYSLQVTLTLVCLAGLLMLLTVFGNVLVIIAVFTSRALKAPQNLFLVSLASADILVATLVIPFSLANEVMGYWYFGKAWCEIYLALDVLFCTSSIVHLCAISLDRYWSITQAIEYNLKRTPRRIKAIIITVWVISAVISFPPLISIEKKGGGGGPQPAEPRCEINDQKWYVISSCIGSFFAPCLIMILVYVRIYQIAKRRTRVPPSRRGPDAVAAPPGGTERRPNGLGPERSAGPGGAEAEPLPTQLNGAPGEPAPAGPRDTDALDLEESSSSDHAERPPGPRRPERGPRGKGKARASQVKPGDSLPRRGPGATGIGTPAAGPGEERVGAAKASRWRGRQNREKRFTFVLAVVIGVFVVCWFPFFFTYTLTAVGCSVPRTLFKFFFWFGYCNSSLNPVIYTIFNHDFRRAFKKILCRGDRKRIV
The target of series [20] is T3, 5-hydroxytryptamine receptor 2B. Description: Agonist activity at human 5-HT2B receptor expressed in HEK293 cells assessed as calcium flux at 10 uM by FLIPR assay. Format: functional, cell-based. In outline: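 Flp-In-293 cells stably expressing human 5-HT2A, 5-HT2B or 5-HT2C-INI, grown in DMEM with 10% dialyzed FBS, then plated for 24 h in 1% dialyzed FBS. Cells were loaded 1 h at 37 °C with calcium dye in Hepes-buffered HBSS, pH 7.40, containing 2.5 mM probenecid. FLIPR read 10 s baseline, then 120 s after drug addition.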

For series [21], the target named is T4, hERG (KCNH2). Described as §4. In kind it is cell-based. The settings on record: CHO cells expressing human ERG channel. The source holds these as a separate data set.
The target in series [22] is T2, 5-hydroxytryptamine receptor 2C (Homo sapiens). Description: Agonist activity at human 5-HT2C receptor expressed in HEK293 cells assessed as calcium flux by FLIPR assay relative to 5-HT. In kind it is functional, cell-based. In outline:
as §2

In a further series the target is CYP2C9 (Homo sapiens, UniProt P11712). Description: Inhibition of human CYP2C9 using diclofenac as substrate at 10 uM. Format: ADME. The settings on record: probe diclofenac.
Series [23] addresses T4, hERG (KCNH2). As to the kind of experiment: Inhibition of human ERG channel expressed in CHO cells at 3.3 uM by patch clamp method. In kind it is cell-based. The settings on record: CHO cells expressing human ERG channel. In a few lines:
as §3

Activity calls are given as the source filed them. No cut-off for these calls is given here.

By EC50 is commonly meant the concentration at which the effect is half-maximal. By Emax is commonly meant the maximal effect, on the per cent scale that the assay sets. The term bioavailability denotes the share of a dose that reaches the circulation, judged against a reference dose that is usually intravenous. Higher therefore signals much systemic uptake. As a reminder, the inhibition is the percentage by which the read-out fell short of the control. Lower therefore signals a response near the control. The Ki is a measure of affinity in units of concentration, obtained from inhibition or displacement. Lower therefore signals tighter binding.

T4 sequence (Q12809 whole entry): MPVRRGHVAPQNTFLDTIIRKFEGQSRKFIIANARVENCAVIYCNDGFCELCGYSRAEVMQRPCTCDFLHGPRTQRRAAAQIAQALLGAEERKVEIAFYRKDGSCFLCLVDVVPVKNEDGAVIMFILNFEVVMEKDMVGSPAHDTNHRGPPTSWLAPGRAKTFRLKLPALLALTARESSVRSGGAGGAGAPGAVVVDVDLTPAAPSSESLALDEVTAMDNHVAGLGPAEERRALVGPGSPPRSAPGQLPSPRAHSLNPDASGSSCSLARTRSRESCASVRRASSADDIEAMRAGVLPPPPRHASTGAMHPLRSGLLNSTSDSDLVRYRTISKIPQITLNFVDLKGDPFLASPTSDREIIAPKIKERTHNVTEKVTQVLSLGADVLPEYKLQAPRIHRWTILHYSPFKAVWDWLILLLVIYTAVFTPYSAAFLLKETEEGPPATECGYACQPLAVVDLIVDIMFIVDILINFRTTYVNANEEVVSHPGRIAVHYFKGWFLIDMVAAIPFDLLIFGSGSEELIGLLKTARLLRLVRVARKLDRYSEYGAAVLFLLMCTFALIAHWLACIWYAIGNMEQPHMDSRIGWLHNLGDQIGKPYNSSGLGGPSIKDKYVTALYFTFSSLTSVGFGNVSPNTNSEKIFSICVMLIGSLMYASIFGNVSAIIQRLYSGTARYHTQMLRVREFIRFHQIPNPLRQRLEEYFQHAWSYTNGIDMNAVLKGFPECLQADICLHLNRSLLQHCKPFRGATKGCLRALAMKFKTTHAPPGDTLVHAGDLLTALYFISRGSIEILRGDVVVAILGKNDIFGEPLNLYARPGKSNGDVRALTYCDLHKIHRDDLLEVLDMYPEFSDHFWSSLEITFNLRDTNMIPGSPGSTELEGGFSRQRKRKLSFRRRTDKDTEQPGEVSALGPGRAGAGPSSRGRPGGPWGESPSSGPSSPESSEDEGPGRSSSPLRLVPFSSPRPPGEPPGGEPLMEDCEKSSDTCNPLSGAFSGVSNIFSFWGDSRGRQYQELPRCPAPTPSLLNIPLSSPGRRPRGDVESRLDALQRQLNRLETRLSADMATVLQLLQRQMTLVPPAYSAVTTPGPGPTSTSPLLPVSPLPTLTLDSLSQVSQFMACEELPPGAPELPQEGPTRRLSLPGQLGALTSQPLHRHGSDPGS
Chain of 5-hydroxytryptamine receptor 7 (P34969 whole entry): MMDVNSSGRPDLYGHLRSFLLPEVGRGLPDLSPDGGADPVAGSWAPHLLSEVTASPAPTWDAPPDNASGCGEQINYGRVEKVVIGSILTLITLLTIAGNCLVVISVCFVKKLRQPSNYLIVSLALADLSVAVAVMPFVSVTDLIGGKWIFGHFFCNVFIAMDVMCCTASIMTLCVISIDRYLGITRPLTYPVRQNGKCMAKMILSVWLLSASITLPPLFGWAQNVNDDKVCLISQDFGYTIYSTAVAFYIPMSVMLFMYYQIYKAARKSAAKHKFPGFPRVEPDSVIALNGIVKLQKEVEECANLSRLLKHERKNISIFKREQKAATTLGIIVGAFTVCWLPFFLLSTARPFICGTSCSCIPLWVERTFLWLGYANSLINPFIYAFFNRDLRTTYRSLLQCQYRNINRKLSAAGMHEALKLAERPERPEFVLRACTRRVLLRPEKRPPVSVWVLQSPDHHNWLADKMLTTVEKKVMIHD
Chain of Alpha-2B adrenergic receptor (P18089 whole entry): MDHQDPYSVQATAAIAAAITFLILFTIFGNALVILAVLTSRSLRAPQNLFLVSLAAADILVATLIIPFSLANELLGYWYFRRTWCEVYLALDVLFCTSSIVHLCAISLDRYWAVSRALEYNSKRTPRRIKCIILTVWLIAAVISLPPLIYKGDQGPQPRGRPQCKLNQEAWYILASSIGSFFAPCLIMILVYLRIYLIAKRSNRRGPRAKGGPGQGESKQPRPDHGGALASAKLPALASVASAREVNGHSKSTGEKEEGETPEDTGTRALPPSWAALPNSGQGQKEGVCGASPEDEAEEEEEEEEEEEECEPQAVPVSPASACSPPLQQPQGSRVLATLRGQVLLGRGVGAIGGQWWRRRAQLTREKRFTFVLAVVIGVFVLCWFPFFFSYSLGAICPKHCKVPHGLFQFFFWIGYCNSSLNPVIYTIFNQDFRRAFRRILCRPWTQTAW

For the compound `Clc1cccc(COc2cncc(N3CCNCC3)n2)c1`, the EC50 in series [1] came to 0.11 nM; in series [4], 65.3 nM. The Emax was determined as 93% in [2] and 57% in [4]. The Ratio EC50 in the series filed under Homo sapiens [3] was determined as 600.
`NC[C@H]1C[C@@H]1c1cc(O)ccc1OCC1CC1`: the bioavailability in [5] worked out at 3.2%.
As for `C=CCOc1ccc(F)cc1[C@H]1C[C@@H]1CN.Cl`, the EC50 in series [6] stood at 4.2 nM; in series [14], 374 nM. On hERG (KCNH2) [7], this compound came in with an inhibition at 30 µM of 45%. For the same compound, the Ki (in [8]; at D(3) dopamine receptor; in series [12]; in [13]; in [15]; in series [17]) was less than 1000 nM in each case. In [19], this compound came in with an inhibition constant Ki of less than 1000 nM. Moreover, the inhibition at 10 µM at CYP2C19 turned out to be 22%; at CYP2D6 it was 43%; against hERG (KCNH2) [11] it was 29%; against CYP3A4, 15%; against CYP2B6 it was 80%; against CYP2C9, 35%. The inhibition at […] turned out to be 6.4% against hERG (KCNH2) [9] and 8.7% on hERG (KCNH2) [21]. Besides, the Activity entry in the series with Mus musculus is “Dose-dependent effect”. Besides, the “inhibition (INH)” value in series [10] is “Dose-dependent effect”. Moreover, the Emax is 56% in [16] and 87% in [22]. Besides, the Ratio EC50 in the series filed under Homo sapiens [18] worked out at 89. Besides, the outcome in series [20] was inactive. On hERG (KCNH2) [23], this compound registered an inhibition at 3.3 µM of 18%.

For the origin of these results see ChEMBL document CHEMBL3414471 (J Med Chem, 2015).
